# The source made the active and inactive calls. The rule behind the calls is not given here.
# Columns and labels:
# Bel-7402 [1] = experiment: Cytotoxicity against human BEL-7402 cells assessed as photo-induced growth inhibition after 24 hrs in dark by MTT assay; type: functional, cell-based; conditions: Bel-7402, 24 h
# Summary of the method: (§1)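 Human hepatoma BEL-7402 cells were incubated with compound (0.03125–2.5 µg/mL) in the dark for 24 h at 37 °C. Cells in the light arm were then irradiated with a 670 nm laser at 10 J/cm² (56 mW/cm² for 3 min); dark-arm cells were not irradiated. Cells were then incubated for 24 h at 37 °C and survival was read by MTT in triplicate. IC50 was reported with 95% confidence limits.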
# Bel-7402 [2] = experiment: Cytotoxicity against human BEL-7402 cells assessed as photo-induced growth inhibition upto 2.5 ug/mL after 24 hrs in dark by MTT assay; type: functional; set-up: scale not given: the % may be the effect or the level left; summary of the method: as §1
# Bel-7402 [3] = experiment: Induction of apoptosis in human BEL-7402 cells […] by methyl green-pyronin staining method; type: functional, cell-based
Structure (SMILES),IC50 (Bel-7402 [1]) [µg/mL],Activity (Bel-7402 [2]) [%],Activity (Bel-7402 [3])
CCC1=C(C)c2cc3[nH]c(cc4nc(c(CC(=O)OC)c5[nH]c(cc1n2)c(C)c5C(=O)OC)C(CCC(=O)OC)=C4C)[C@@]1(C)C3=CC=C(C(=O)OC)[C@H]1C(=O)OC,1.32,>92,–
CCC1=C(C)c2cc3[nH]c(cc4nc(c(C)c5[nH]c(cc1n2)c(C)c5C(=O)OC)C(CCC(=O)OC)=C4C)[C@@]1(C)C3=CC=C(C(=O)OC)[C@H]1C(=O)OC,0.47,>92,–
CCC1=C(C)c2cc3[nH]c(cc4nc(c(C(=O)OC)c5[nH]c(cc1n2)c(C)c5C(=O)OC)C(CCC(=O)OC)=C4C)[C@@]1(C)C3=CC=C(C(=O)OC)[C@H]1C(=O)OC,0.27,>92,–
CCC1=C(C)c2cc3[nH]c(cc4nc(c5c6[nH]c(cc1n2)c(C)c6C(=O)C5C(=O)OC)C(CCC(=O)OC)=C4C)[C@@]1(C)C3=CC=C(C(=O)OC)[C@H]1C(=O)OC (some centres undefined),0.26,>92,Active

# — ChEMBL document CHEMBL1141607, “Design, synthesis, and in vitro photodynamic activities of benzochloroporphyrin derivatives as tumor photosensitizers” (Bioorg Med Chem Lett, 2008)
